Reference: ChEMBL document CHEMBL1138386, “Discovery of potent and selective PKC-theta inhibitors” (Bioorg Med Chem Lett, 2007)
pIC50: −log10 of the molar value.

Key:
[1] = target: T1, Protein kinase C theta type (Homo sapiens, UniProt Q04759); assay: Inhibition of PKCtheta by FP assay
Procedure, shortened: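 Recombinant PKC-θ, […], in 20 mM Hepes pH 7.6 with 0.1 mM CaCl2, 10 mM MgCl2, 0.01% Chaps, TCEP, Na orthovanadate and protease inhibitor cocktail. Enzyme pre-incubated with compound dilutions for 10 min at rt. Phosphopeptide read by competition FP using fluorescein-labelled phosphopeptide tracer and anti-phosphoserine antibody in quench buffer.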

T-cell = assay: Inhibition of IL2 production in […]-stimulated human CD4+ T cells; assay type: functional, cell-based; conditions: in the assay text read “anti-CD3/anti-CD28” for “anti-CD3/anti-CD8”
Procedure, shortened: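 Human CD4+ T cells isolated from whole blood by positive selection. Cells activated through TCR and CD28 with anti-CD3 and anti-CD28 mAbs. 50,000 cells/well exposed to compound dilutions at 0.125% DMSO final, or DMSO alone, overnight at 37 °C. Supernatant IL-2 measured by ELISA after 1:10 dilution.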

Cytochrome P450 2C9 = Cytochrome P450 2C9 (Homo sapiens, UniProt P11712); assay: Inhibition of CYP2C9; assay type: ADME
Cytochrome P450 2D6 = Cytochrome P450 2D6 (Homo sapiens, UniProt P10635); assay: Inhibition of CYP2D6; assay type: ADME
Cytochrome P450 3A4 [2] = target: T2, Cytochrome P450 3A4 (Homo sapiens, UniProt P08684); assay: Inhibition of CYP3A4 in presence of BFC substrate; assay type: ADME
[3] = Stability in human liver microsomes; assay type: ADME, Microsome
[4] = Permeability across Caco-2 cells from apical to basolateral side; assay type: ADME, cell-based; conditions: human, read-out: permeability
[5] = Permeability across Caco-2 cells from basolateral to apical side; assay type: ADME, cell-based; conditions: human, read-out: permeability
Cytochrome P450 3A4 [6] = target: T2, Cytochrome P450 3A4; assay: Inhibition of CYP3A4 in presence of BQ substrate; assay type: ADME
[7] = target: T1, Protein kinase C theta type; assay: Inhibition of PKCtheta in presence of 50 uM ATP
[8] = target: T1, Protein kinase C theta type; assay: Inhibition of PKCtheta in presence of 100 uM ATP

T2 sequence (P08684 whole entry): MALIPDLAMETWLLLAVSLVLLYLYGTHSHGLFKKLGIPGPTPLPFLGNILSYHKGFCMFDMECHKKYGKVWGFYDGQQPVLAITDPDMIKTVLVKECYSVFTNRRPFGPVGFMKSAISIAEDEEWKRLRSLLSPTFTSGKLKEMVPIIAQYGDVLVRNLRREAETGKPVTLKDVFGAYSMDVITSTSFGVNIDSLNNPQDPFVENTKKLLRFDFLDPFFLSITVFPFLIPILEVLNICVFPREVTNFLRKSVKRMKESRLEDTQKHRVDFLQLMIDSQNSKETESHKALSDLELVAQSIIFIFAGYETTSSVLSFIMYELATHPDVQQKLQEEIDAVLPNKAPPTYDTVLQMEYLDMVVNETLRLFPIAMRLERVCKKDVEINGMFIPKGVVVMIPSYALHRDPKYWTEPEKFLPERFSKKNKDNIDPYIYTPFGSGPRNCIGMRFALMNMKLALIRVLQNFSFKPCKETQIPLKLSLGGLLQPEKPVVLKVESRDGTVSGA
Cytochrome P450 2C9, sequence (P11712 whole entry): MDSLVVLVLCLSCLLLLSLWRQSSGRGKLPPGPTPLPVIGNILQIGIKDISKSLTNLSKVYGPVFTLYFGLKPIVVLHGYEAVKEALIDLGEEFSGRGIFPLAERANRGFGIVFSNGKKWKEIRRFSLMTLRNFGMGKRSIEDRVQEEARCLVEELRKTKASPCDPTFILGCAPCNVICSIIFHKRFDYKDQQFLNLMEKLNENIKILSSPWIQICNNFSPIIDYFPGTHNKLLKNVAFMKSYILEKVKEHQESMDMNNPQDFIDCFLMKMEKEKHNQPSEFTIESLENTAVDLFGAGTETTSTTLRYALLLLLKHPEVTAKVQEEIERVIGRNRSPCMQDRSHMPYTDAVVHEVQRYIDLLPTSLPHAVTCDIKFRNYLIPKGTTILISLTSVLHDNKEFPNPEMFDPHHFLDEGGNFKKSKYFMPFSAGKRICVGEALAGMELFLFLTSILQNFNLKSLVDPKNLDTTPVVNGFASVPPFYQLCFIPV
T1 sequence (Q04759 whole entry): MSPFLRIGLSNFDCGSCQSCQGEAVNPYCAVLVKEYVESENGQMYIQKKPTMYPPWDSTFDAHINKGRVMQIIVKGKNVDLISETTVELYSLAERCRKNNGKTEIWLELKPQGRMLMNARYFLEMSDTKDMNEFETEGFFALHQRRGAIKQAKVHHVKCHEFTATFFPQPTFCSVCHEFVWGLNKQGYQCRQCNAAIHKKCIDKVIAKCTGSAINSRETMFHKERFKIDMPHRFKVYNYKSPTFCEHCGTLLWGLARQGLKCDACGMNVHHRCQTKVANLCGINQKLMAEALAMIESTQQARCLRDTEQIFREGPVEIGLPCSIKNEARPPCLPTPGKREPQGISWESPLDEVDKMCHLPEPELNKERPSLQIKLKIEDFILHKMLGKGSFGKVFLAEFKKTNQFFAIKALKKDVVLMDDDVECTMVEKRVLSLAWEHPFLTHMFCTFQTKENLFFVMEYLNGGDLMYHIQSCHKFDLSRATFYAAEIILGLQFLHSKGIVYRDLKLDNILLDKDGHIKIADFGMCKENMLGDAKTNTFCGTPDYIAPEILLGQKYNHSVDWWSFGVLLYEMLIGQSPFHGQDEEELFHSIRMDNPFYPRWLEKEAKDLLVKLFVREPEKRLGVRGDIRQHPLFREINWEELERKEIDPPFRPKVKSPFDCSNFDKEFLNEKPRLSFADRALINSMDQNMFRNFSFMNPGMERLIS
Cytochrome P450 2D6, sequence (P10635 whole entry): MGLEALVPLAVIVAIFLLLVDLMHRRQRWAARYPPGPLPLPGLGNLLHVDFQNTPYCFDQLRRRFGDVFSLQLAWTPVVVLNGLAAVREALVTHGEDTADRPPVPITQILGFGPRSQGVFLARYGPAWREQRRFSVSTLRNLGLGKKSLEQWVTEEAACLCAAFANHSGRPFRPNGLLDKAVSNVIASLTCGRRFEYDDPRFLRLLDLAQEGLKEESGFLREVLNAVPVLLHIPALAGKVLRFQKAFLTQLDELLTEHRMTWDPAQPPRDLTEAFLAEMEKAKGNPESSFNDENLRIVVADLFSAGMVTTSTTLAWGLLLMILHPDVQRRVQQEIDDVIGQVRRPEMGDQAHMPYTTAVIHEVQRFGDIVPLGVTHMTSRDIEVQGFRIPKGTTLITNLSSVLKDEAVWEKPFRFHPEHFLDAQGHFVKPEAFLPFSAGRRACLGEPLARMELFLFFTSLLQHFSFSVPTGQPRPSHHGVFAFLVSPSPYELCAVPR

Compound	pIC50 [1]	also measured
NCC1CCC(CNc2nc(NCc3cccc(F)c3)ncc2[N+](=O)[O-])CC1 (stereo unspecified)	7.08	
NCC1CCC(CNc2nc(NCc3cccc(F)c3F)ncc2[N+](=O)[O-])CC1 (stereo unspecified)	7.66	
Cc1cccc(CNc2ncc([N+](=O)[O-])c(NCC3CCC(CN)CC3)n2)c1C (stereo unspecified)	7.89	
Cc1ccc(C)c(CNc2ncc([N+](=O)[O-])c(NCC3CCC(CN)CC3)n2)c1 (stereo unspecified)	6.04	
NCC1CCC(CNc2nc(NCc3ccc(F)cc3)ncc2[N+](=O)[O-])CC1 (stereo unspecified)	6.68	
COc1ccc(CNc2ncc([N+](=O)[O-])c(NCC3CCC(CN)CC3)n2)cc1 (stereo unspecified)	4.92	
NCC1CCC(CNc2nc(NCc3ccccc3C(F)F)ncc2[N+](=O)[O-])CC1 (stereo unspecified)	7.82	
NCC1CCC(CNc2nc(NCc3ccc(F)cc3F)ncc2[N+](=O)[O-])CC1 (stereo unspecified)	7.00	
NCC1CCC(CNc2nc(NC(=O)c3ccccc3Br)ncc2[N+](=O)[O-])CC1 (stereo unspecified)	5.66	
NC[C@H]1CC[C@@H](CNc2nc(NCc3ccccc3Cl)ncc2[N+](=O)[O-])CC1	7.74	
CN(C)CC1CCC(CNc2nc(NCc3ccccc3Cl)ncc2[N+](=O)[O-])CC1 (stereo unspecified)	7.27	pIC50 (T-cell): 6.72; pIC50 (Cytochrome P450 2C9): 5.08; pIC50 (Cytochrome P450 2D6): 5.77; pIC50 (Cytochrome P450 3A4 [2]): 5.77; half-life [3]: 40 min; Papp A→B [4]: 10.6 ×10⁻⁶ cm/s; Papp B→A [5]: 10.2 ×10⁻⁶ cm/s; pIC50 (Cytochrome P450 3A4 [6]): 4.89
O=[N+]([O-])c1cnc(NCc2ccccc2Cl)nc1NCC1CCNCC1	7.05	pIC50 (T-cell): 6.14; pIC50 (Cytochrome P450 2C9): 4.75; pIC50 (Cytochrome P450 2D6): < 4.52; pIC50 (Cytochrome P450 3A4 [2]): 4.55; half-life [3]: 66 min; Papp A→B [4]: 8.1 ×10⁻⁶ cm/s; Papp B→A [5]: 10.6 ×10⁻⁶ cm/s; pIC50 (Cytochrome P450 3A4 [6]): < 4.52
NCC1CCC(CNc2nc(NCc3ccccc3SC(F)(F)F)ncc2[N+](=O)[O-])CC1 (stereo unspecified)	8.22	
NCC1CCC(CNc2nc(NCc3ccccc3Br)ncc2[N+](=O)[O-])CC1 (stereo unspecified)	8.30	
NCC1CCC(CNc2nc(NCc3ccccc3-c3ccccc3)ncc2[N+](=O)[O-])CC1 (stereo unspecified)	7.41	
NCC1CCC(CNc2nc(NCc3c(F)cccc3F)ncc2[N+](=O)[O-])CC1 (stereo unspecified)	7.38	
NCC1CCC(CNc2nc(NCc3cccc(Cl)c3Cl)ncc2[N+](=O)[O-])CC1 (stereo unspecified)	8.10	
NCC1CCC(CNc2nc(NCc3ccc(Cl)cc3Cl)ncc2[N+](=O)[O-])CC1 (stereo unspecified)	7.57	
CC(C)(Nc1ncc([N+](=O)[O-])c(NCC2CCC(CN)CC2)n1)c1ccccc1 (stereo unspecified)	5.60	
C[C@H](Nc1ncc([N+](=O)[O-])c(NCC2CCC(CN)CC2)n1)c1ccccc1 (stereo partly specified)	5.43	
NCC1CCCC(CNc2nc(NCc3ccccc3Cl)ncc2[N+](=O)[O-])C1 (stereo unspecified)	8.52	

Compound	pIC50 [1]	also measured
NCCCCCNc1nc(NCc2ccccc2Cl)ncc1[N+](=O)[O-]	6.35	
NCCCCCCCNc1nc(NCc2ccccc2Cl)ncc1[N+](=O)[O-]	6.96	
NCC1CCC(CNc2nc(NCc3cc(Cl)ccc3Cl)ncc2[N+](=O)[O-])CC1 (stereo unspecified)	8.15	
Cc1c(Cl)cccc1CNc1ncc([N+](=O)[O-])c(NCC2CCC(CN)CC2)n1 (stereo unspecified)	7.34	
NCC1CCC(CNc2nc(N[C@H]3CCc4ccccc43)ncc2[N+](=O)[O-])CC1 (stereo partly specified)	5.36	
NCC1CCC(CNc2nc(N[C@@H]3CCc4ccccc43)ncc2[N+](=O)[O-])CC1 (stereo partly specified)	6.34	
NCC1CCC(CNc2nc(NCc3ccccc3Cl)ncc2[N+](=O)[O-])CC1 (stereo unspecified)	7.34	pIC50 [7]: 6.54; pIC50 [8]: 6.20; pIC50 (T-cell): 7.08; pIC50 (Cytochrome P450 2C9): 6.00; pIC50 (Cytochrome P450 2D6): 5.37; pIC50 (Cytochrome P450 3A4 [2]): 6.15; half-life [3]: 48 min; Papp A→B [4]: 4 ×10⁻⁶ cm/s; Papp B→A [5]: 6.9 ×10⁻⁶ cm/s; pIC50 (Cytochrome P450 3A4 [6]): 5.85
NCC1CCC(CNc2nc(NCc3ccc(Cl)cc3)ncc2[N+](=O)[O-])CC1 (stereo unspecified)	6.77	
Cc1ccccc1CCNc1ncc([N+](=O)[O-])c(NCC2CCC(CN)CC2)n1 (stereo unspecified)	6.74	
NCC1CCC(CNc2nc(NCCc3ccccc3F)ncc2[N+](=O)[O-])CC1 (stereo unspecified)	6.89	
NCC1CCC(CNc2nc(Nc3cc(Cl)cc(Cl)c3)ncc2C(F)(F)F)CC1 (stereo unspecified)	5.38	
NCC1CCC(CNc2nc(Nc3cccc(Cl)c3)ncc2C(F)(F)F)CC1 (stereo unspecified)	6.19	
NCC1CCC(CNc2nc(NCCc3ccc(F)cc3)ncc2[N+](=O)[O-])CC1 (stereo unspecified)	7.11	
NCC1CCC(CNc2nc(NCc3ccccc3)ncc2[N+](=O)[O-])CC1 (stereo unspecified)	6.30	
NCC1CCC(CNc2nc(NC3Cc4ccccc4C3)ncc2[N+](=O)[O-])CC1 (stereo unspecified)	7.51	
NCC1CCC(CNc2nc(NCCc3ccccc3)ncc2[N+](=O)[O-])CC1 (stereo unspecified)	7.03	
NCC1CCC(CNc2nc(NCc3ccccc3C(F)(F)F)ncc2[N+](=O)[O-])CC1 (stereo unspecified)	7.92	
NCC1CCC(CNc2nc(NCc3ccccc3OC(F)(F)F)ncc2[N+](=O)[O-])CC1 (stereo unspecified)	7.74	
NCC1CCC(CNc2nc(NCCCCc3ccccc3)ncc2[N+](=O)[O-])CC1 (stereo unspecified)	7.05	
NCC1CCC(CNc2nc(NCCc3cccc(F)c3)ncc2[N+](=O)[O-])CC1 (stereo unspecified)	7.27	
NCc1ccc(CNc2nc(NCc3ccccc3Cl)ncc2[N+](=O)[O-])cc1	6.80	

Compound	pIC50 [1]	also measured
NCc1cccc(CNc2nc(NCc3ccccc3Cl)ncc2[N+](=O)[O-])c1	6.70	
NCCCNc1nc(NCc2ccccc2Cl)ncc1[N+](=O)[O-]	< 5.00	
C[C@@H](Nc1ncc([N+](=O)[O-])c(NCC2CCC(CN)CC2)n1)c1ccccc1 (stereo partly specified)	5.24	
CSc1ccccc1CNc1ncc([N+](=O)[O-])c(NCC2CCC(CN)CC2)n1 (stereo unspecified)	8.30	pIC50 (T-cell): 6.85; pIC50 (Cytochrome P450 2C9): 5.85; pIC50 (Cytochrome P450 2D6): 5.33; pIC50 (Cytochrome P450 3A4 [2]): 5.16; half-life [3]: 65 min; Papp A→B [4]: 1.6 ×10⁻⁶ cm/s; Papp B→A [5]: 1.9 ×10⁻⁶ cm/s; pIC50 (Cytochrome P450 3A4 [6]): < 4.52
NCC1CCC(CNc2nc(Nc3cc(Cl)cc(Cl)c3)ncc2[N+](=O)[O-])CC1 (stereo unspecified)	6.17	
NCC1CCC(CNc2nc(NCc3cc(Cl)cc(Cl)c3)ncc2[N+](=O)[O-])CC1 (stereo unspecified)	6.40	
COc1cc(CNc2ncc([N+](=O)[O-])c(NCC3CCC(CN)CC3)n2)cc(OC)c1 (stereo unspecified)	5.82	
COc1cccc(CNc2ncc([N+](=O)[O-])c(NCC3CCC(CN)CC3)n2)c1 (stereo unspecified)	6.68	
NCC1CCC(CNc2nc(NCc3ccccc3F)ncc2[N+](=O)[O-])CC1 (stereo unspecified)	7.32	
COc1ccccc1CNc1ncc([N+](=O)[O-])c(NCC2CCC(CN)CC2)n1 (stereo unspecified)	7.77	
NC[C@H]1CC[C@H](CNc2nc(NCc3ccccc3Cl)ncc2[N+](=O)[O-])CC1	7.54	
NCC1CCC(CNc2nc(NCc3cc(F)ccc3F)ncc2[N+](=O)[O-])CC1 (stereo unspecified)	7.46	
NCC1CCC(CNc2nc(Nc3cccc(Cl)c3)ncc2[N+](=O)[O-])CC1 (stereo unspecified)	7.22	
NCC1CCC(CNc2nc(NCc3ccccc3[N+](=O)[O-])ncc2[N+](=O)[O-])CC1 (stereo unspecified)	7.96	
NCC1CCC(CNc2nc(NCCCc3ccccc3)ncc2[N+](=O)[O-])CC1 (stereo unspecified)	6.57	
O=[N+]([O-])c1cnc(NCc2ccccc2Cl)nc1NCC1CCCCC1	< 5.00	
CC(=O)NCC1CCC(CNc2nc(NCc3ccccc3Cl)ncc2[N+](=O)[O-])CC1 (stereo unspecified)	< 5.00	
Cc1ccccc1CNc1ncc([N+](=O)[O-])c(NCC2CCC(CN)CC2)n1 (stereo unspecified)	7.47	
NCC1CCC(CNc2nc(NCc3cccc(Cl)c3)ncc2[N+](=O)[O-])CC1 (stereo unspecified)	7.07	
Cc1cccc(CNc2ncc([N+](=O)[O-])c(NCC3CCC(CN)CC3)n2)c1 (stereo unspecified)	7.41	
